In ChEMBL document CHEMBL2375313, “Synthesis, in vitro antitumor evaluation and DNA-binding study of novel tetrahydroquinolines and some derived tricyclic and tetracyclic ring systems” (Eur J Med Chem, 2013):

What was measured:
Type in all cases: functional
HOP-92 = test: Cytotoxicity against human HOP92 cells assessed as growth inhibition at 10 uM after 48 hrs by sulphorhodamine B assay; details: HOP-92, 48 h, read-out: GI
Procedure, shortened: (§1)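 NCI-60 one-dose screen per the NCI Drug Evaluation Branch protocol. Cells given a single 10 µM concentration with 48 h continuous exposure. Growth estimated by sulphorhodamine B protein assay. Result expressed as percentage growth inhibition relative to untreated growth.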

NCI-H23 = test: Cytotoxicity against human NCI-H23 cells assessed as growth inhibition at 10 uM after 48 hrs by sulphorhodamine B assay; details: NCI-H23, 48 h, read-out: GI; procedure, shortened: as §1
[1] = Cytotoxicity against human EKVX cells assessed as growth inhibition at 10 uM after 48 hrs by sulphorhodamine B assay; details: read-out: GI; procedure, shortened: as §1
A549 = test: Cytotoxicity against human A549 cells assessed as growth inhibition at 10 uM after 48 hrs by sulphorhodamine B assay; details: A549, 48 h, read-out: GI; procedure, shortened: as §1
NCI/ADR-RES = test: Cytotoxicity against human NCI/ADR-RES cells assessed as growth inhibition at 10 uM after 48 hrs by sulphorhodamine B assay; details: read-out: GI; procedure, shortened: as §1
SNB-75 = test: Cytotoxicity against human SNB75 cells assessed as growth inhibition at 10 uM after 48 hrs by sulphorhodamine B assay; details: SNB-75, 48 h, read-out: GI; procedure, shortened: as §1
U-251 = test: Cytotoxicity against human U251 cells assessed as growth inhibition at 10 uM after 48 hrs by sulphorhodamine B assay; details: U-251, 48 h, read-out: GI; procedure, shortened: as §1
SNB-19 = test: Cytotoxicity against human SNB19 cells assessed as growth inhibition at 10 uM after 48 hrs by sulphorhodamine B assay; details: SNB-19, 48 h, read-out: GI; procedure, shortened: as §1
SF-295 = test: Cytotoxicity against human SF295 cells assessed as growth inhibition at 10 uM after 48 hrs by sulphorhodamine B assay; details: SF-295, 48 h, read-out: GI; procedure, shortened: as §1
DU-145 = test: Cytotoxicity against human DU145 cells assessed as growth inhibition at 10 uM after 48 hrs by sulphorhodamine B assay; details: DU-145, 48 h, read-out: GI; procedure, shortened: as §1
SF-268 = test: Cytotoxicity against human SF268 cells assessed as growth inhibition at 10 uM after 48 hrs by sulphorhodamine B assay; details: SF-268, 48 h, read-out: GI; procedure, shortened: as §1
PC-3 = test: Cytotoxicity against human PC3 cells assessed as growth inhibition at 10 uM after 48 hrs by sulphorhodamine B assay; details: PC-3, 48 h, read-out: GI; procedure, shortened: as §1
UACC-62 = test: Cytotoxicity against human UACC62 cells assessed as growth inhibition at 10 uM after 48 hrs by sulphorhodamine B assay; details: UACC-62, 48 h, read-out: GI; procedure, shortened: as §1
SK-MEL-2 = test: Cytotoxicity against human SK-MEL-2 cells assessed as growth inhibition at 10 uM after 48 hrs by sulphorhodamine B assay; details: SK-MEL-2, 48 h, read-out: GI; procedure, shortened: as §1
SK-MEL-5 = test: Cytotoxicity against human SK-MEL-5 cells assessed as growth inhibition at 10 uM after 48 hrs by sulphorhodamine B assay; details: SK-MEL-5, 48 h, read-out: GI; procedure, shortened: as §1
M14 = test: Cytotoxicity against human M14 cells assessed as growth inhibition at 10 uM after 48 hrs by sulphorhodamine B assay; details: M14, 48 h, read-out: GI; procedure, shortened: as §1
LOX IMVI = test: Cytotoxicity against human LOXIMVI cells assessed as growth inhibition at 10 uM after 48 hrs by sulphorhodamine B assay; details: read-out: GI; procedure, shortened: as §1
UO-31 = test: Cytotoxicity against human UO31 cells assessed as growth inhibition at 10 uM after 48 hrs by sulphorhodamine B assay; details: UO-31, 48 h, read-out: GI; procedure, shortened: as §1
CAKI-1 = test: Cytotoxicity against human Caki1 cells assessed as growth inhibition at 10 uM after 48 hrs by sulphorhodamine B assay; details: CAKI-1, 48 h, read-out: GI; procedure, shortened: as §1
RXF 393 = test: Cytotoxicity against human RXF393 cells assessed as growth inhibition at 10 uM after 48 hrs by sulphorhodamine B assay; details: RXF 393, 48 h, read-out: GI; procedure, shortened: as §1
ACHN = test: Cytotoxicity against human ACHN cells assessed as growth inhibition at 10 uM after 48 hrs by sulphorhodamine B assay; details: read-out: GI; procedure, shortened: as §1
SR = test: Cytotoxicity against human SR cells assessed as growth inhibition at 10 uM after 48 hrs by sulphorhodamine B assay; details: read-out: GI; procedure, shortened: as §1
A498 = test: Cytotoxicity against human A498 cells assessed as growth inhibition at 10 uM after 48 hrs by sulphorhodamine B assay; details: A498, 48 h, read-out: GI; procedure, shortened: as §1
RPMI-8226 = test: Cytotoxicity against human RPMI8226 cells assessed as growth inhibition at 10 uM after 48 hrs by sulphorhodamine B assay; details: RPMI-8226, 48 h, read-out: GI; procedure, shortened: as §1
MOLT-4 = test: Cytotoxicity against human MOLT4 cells assessed as growth inhibition at 10 uM after 48 hrs by sulphorhodamine B assay; details: MOLT-4, 48 h, read-out: GI; procedure, shortened: as §1
K562 = test: Cytotoxicity against human K562 cells assessed as growth inhibition at 10 uM after 48 hrs by sulphorhodamine B assay; details: K562, 48 h, read-out: GI; procedure, shortened: as §1
HL-60(TB) = test: Cytotoxicity against human HL-60(TB) cells assessed as growth inhibition at 10 uM after 48 hrs by sulphorhodamine B assay; details: HL-60, 48 h, read-out: GI
Procedure, shortened: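 NCI-60 one-dose primary screen run to the Drug Evaluation Branch protocol. Cells are exposed to a single 10 µM concentration for 48 h continuously, and growth is read by SRB protein assay. Data are reported as percent growth of treated cells, expressed as % growth inhibition.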

SK-OV-3 = test: Cytotoxicity against human SKOV3 cells assessed as growth inhibition at 10 uM after 48 hrs by sulphorhodamine B assay; details: SK-OV-3, 48 h, read-out: GI; procedure, shortened: as §1
CCRF-CEM = test: Cytotoxicity against human CCRF-CEM cells assessed as growth inhibition at 10 uM after 48 hrs by sulphorhodamine B assay; details: read-out: GI; procedure, shortened: as §1
OVCAR-5 = test: Cytotoxicity against human OVCAR5 cells assessed as growth inhibition at 10 uM after 48 hrs by sulphorhodamine B assay; details: OVCAR-5, 48 h, read-out: GI; procedure, shortened: as §1
OVCAR-4 = test: Cytotoxicity against human OVCAR4 cells assessed as growth inhibition at 10 uM after 48 hrs by sulphorhodamine B assay; details: OVCAR-4, 48 h, read-out: GI; procedure, shortened: as §1
IGROV-1 = test: Cytotoxicity against human IGROV1 cells assessed as growth inhibition at 10 uM after 48 hrs by sulphorhodamine B assay; details: IGROV-1, 48 h, read-out: GI; procedure, shortened: as §1
T47D = test: Cytotoxicity against human T47D cells assessed as growth inhibition at 10 uM after 48 hrs by sulphorhodamine B assay; details: read-out: GI; procedure, shortened: as §1
Hs-578T = test: Cytotoxicity against human Hs578T cells assessed as growth inhibition at 10 uM after 48 hrs by sulphorhodamine B assay; details: read-out: GI; procedure, shortened: as §1
NCI-H522 = test: Cytotoxicity against human NCI-H522 cells assessed as growth inhibition at 10 uM after 48 hrs by sulphorhodamine B assay; details: NCI-H522, 48 h, read-out: GI; procedure, shortened: as §1
HT-29 = test: Cytotoxicity against human HT-29 cells assessed as growth inhibition at 10 uM after 48 hrs by sulphorhodamine B assay; details: HT-29, 48 h, read-out: GI; procedure, shortened: as §1
MCF7 = test: Cytotoxicity against human MCF7 cells assessed as growth inhibition at 10 uM after 48 hrs by sulphorhodamine B assay; details: MCF7, 48 h, read-out: GI; procedure, shortened: as §1
MDA-MB-435 = test: Cytotoxicity against human MDA-MB-435 cells assessed as growth inhibition at 10 uM after 48 hrs by sulphorhodamine B assay; details: MDA-MB-435, 48 h, read-out: GI; procedure, shortened: as §1
HCT-15 = test: Cytotoxicity against human HCT15 cells assessed as growth inhibition at 10 uM after 48 hrs by sulphorhodamine B assay; details: HCT-15, 48 h, read-out: GI; procedure, shortened: as §1
MDA-MB-468 = test: Cytotoxicity against human MDA-MB-468 cells assessed as growth inhibition at 10 uM after 48 hrs by sulphorhodamine B assay; details: MDA-MB-468, 48 h, read-out: GI; procedure, shortened: as §1
HCT-116 = test: Cytotoxicity against human HCT116 cells assessed as growth inhibition at 10 uM after 48 hrs by sulphorhodamine B assay; details: HCT-116, 48 h, read-out: GI; procedure, shortened: as §1

Compound: COc1ccc(-c2c3c(nc4nc(C)[nH]c(=O)c24)C(C)CCC3)cc1 (stereo unspecified)
- inhibition of growth at 10 µM (HOP-92): 21.3%
- inhibition of growth at 10 µM (NCI-H23): < 10%
- inhibition of growth at 10 µM [1]: < 10%
- inhibition of growth at 10 µM (A549): 10%
- inhibition of growth at 10 µM (NCI/ADR-RES): < 10%
- inhibition of growth at 10 µM (SNB-75): < 10%
- inhibition of growth at 10 µM (U-251): < 10%
- inhibition of growth at 10 µM (SNB-19): < 10%
- inhibition of growth at 10 µM (SF-295): < 10%
- inhibition of growth at 10 µM (DU-145): < 10%
- inhibition of growth at 10 µM (SF-268): < 10%
- inhibition of growth at 10 µM (PC-3): 14.2%
- inhibition of growth at 10 µM (UACC-62): 14.8%
- inhibition of growth at 10 µM (SK-MEL-2): < 10%
- inhibition of growth at 10 µM (SK-MEL-5): 13.6%
- inhibition of growth at 10 µM (M14): < 10%
- inhibition of growth at 10 µM (LOX IMVI): 17.3%
- inhibition of growth at 10 µM (UO-31): < 10%
- inhibition of growth at 10 µM (CAKI-1): < 10%
- inhibition of growth at 10 µM (RXF 393): 12.5%
- inhibition of growth at 10 µM (ACHN): 11.3%
- inhibition of growth at 10 µM (SR): 46.8%
- inhibition of growth at 10 µM (A498): < 10%
- inhibition of growth at 10 µM (RPMI-8226): 21.8%
- inhibition of growth at 10 µM (MOLT-4): 23.3%
- inhibition of growth at 10 µM (K562): 11.2%
- inhibition of growth at 10 µM (HL-60(TB)): < 10%
- inhibition of growth at 10 µM (SK-OV-3): < 10%
- inhibition of growth at 10 µM (CCRF-CEM): 16.5%
- inhibition of growth at 10 µM (OVCAR-5): 11.4%
- inhibition of growth at 10 µM (OVCAR-4): < 10%
- inhibition of growth at 10 µM (IGROV-1): < 10%
- inhibition of growth at 10 µM (T47D): 18.2%
- inhibition of growth at 10 µM (Hs-578T): < 10%
- inhibition of growth at 10 µM (NCI-H522): 22%
- inhibition of growth at 10 µM (HT-29): < 10%
- inhibition of growth at 10 µM (MCF7): < 10%
- inhibition of growth at 10 µM (MDA-MB-435): 19%
- inhibition of growth at 10 µM (HCT-15): 11%
- inhibition of growth at 10 µM (MDA-MB-468): < 10%
- inhibition of growth at 10 µM (HCT-116): < 10%
